Screening data deposited in PubChem by Broad Institute.
Most compounds without a hit are left out; they make up all but 1.2% or so of the library.
FN deposit inh = inhibitors of fibronectin matrix deposition, primary screen, AH1F cells, Alexa488-fibronectin fluorescence, plate reader; AH1F fibroblasts, overnight; inhibition, % at 12.6 µM; actives 0.086% (n = 350,000); AID 743247, 2014;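 active = mean inhibition across replicates of 30% or more, regardless of how many single replicates reach that level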;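 also: positive control wells lacked labelled fibronectin entirely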
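Assay system: AH1F fibroblasts / Quantity: 10000 cells per well / Medium: DMEM plus 2% serum, read in PBS / Reagent: labelled fibronectin 24 nM / Dosing: single dose, pinned / Times: 1 h cell attachment, overnight exposure to compound and label / Signal: fluorescence, ex 485 nm, em 525 nm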
N-glyco inh = increase of ERlucT glycosylation luciferase signal, primary screen, N-linked glycosylation inhibitor project, D54 ERlucT cells, luminescence, set 2 | D54 ERlucT glycosylation luciferase reporter, 24 h; percent of 100 nM tunicamycin response | reporter increase, % at 12.5 µM | actives 0.23% (n = 360,000);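 active = mean luciferase reporter signal, scaled so untreated is 0 and the glycosylation-blocking control 100, at or above a set limit in every replicate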;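 also: luciferase carries N-glycosylation sites so blocking glycosylation raises the light; 0% = median of neutral control wells and 100% = median of 100 nM tunicamycin wells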
RAD52 inh = RAD52 DNA annealing inhibitors, primary screen, biochemical, FRET, single point, set 2. inhibition, % at 18.7 µM. actives 0.46% (n = 360,000). recombinant RAD52 DNA annealing, FRET fluorescence. DNA repair protein RAD52 homolog (Homo sapiens), P43351;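 active = every replicate showing at least 50% inhibition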
AF4-AF9 inh = inhibitors of AF4 peptide binding to AF9, primary screen, biochemical, AlphaScreen, biotin-AF4 peptide, FLAG-AF9, single point; inhibition, % at 10 µM; Protein AF-9 (Homo sapiens), P42568; actives 0.47% (n = 350,000);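 active = every replicate reaching a set inhibition limit, whatever the replicate mean, cut at about 25% in these data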;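 also: 0% = plate neutral control median and 100% = total signal loss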
RAD54 inh = inhibitors of human RAD54 branch migration, primary screen, biochemical, fluorescence, single point | RAD54 Holliday junction branch migration, FAM/BHQ fluorescence | inhibition, % at 10.4 µM | actives 0.14% (n = 360,000) | AID 602329, 2012;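 active = mean normalized replicate activity at least 40 and at least half of replicates scoring 40 or more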;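 also: 0% = median of neutral control wells and 100% = median of positive control wells; inhibitors cause a drop in the FAM fluorescence signal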
Target sequence (Q92698 whole entry, looked up): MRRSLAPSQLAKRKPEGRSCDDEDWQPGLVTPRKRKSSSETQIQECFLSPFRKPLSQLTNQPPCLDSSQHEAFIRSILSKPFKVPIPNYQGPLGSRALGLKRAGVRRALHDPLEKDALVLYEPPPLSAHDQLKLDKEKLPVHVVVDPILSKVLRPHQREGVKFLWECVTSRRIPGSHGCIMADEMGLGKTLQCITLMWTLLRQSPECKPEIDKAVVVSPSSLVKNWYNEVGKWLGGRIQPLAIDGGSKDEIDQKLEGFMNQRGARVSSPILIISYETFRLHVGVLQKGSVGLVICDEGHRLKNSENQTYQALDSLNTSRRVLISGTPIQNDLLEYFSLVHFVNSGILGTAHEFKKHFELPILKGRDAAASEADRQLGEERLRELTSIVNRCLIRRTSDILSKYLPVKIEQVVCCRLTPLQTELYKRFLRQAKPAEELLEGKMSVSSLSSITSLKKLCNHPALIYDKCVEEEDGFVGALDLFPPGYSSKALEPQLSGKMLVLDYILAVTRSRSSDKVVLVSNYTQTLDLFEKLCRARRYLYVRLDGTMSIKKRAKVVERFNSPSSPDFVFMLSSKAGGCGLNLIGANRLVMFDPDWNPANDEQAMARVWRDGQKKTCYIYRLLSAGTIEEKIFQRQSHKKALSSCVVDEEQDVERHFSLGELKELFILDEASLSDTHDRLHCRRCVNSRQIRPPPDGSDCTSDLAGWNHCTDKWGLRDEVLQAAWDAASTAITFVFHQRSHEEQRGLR
NSD2 inh = NSD2 histone methyltransferase inhibitors, primary screen, biochemical, AlphaScreen, single concentration, set 2; Histone-lysine N-methyltransferase NSD2 (Homo sapiens), O96028; NSD2 peptide methylation, 120 min; inhibition, % at 12.5 µM; actives 0.54% (n = 310,000); AID 743445, 2014; in the data active = inhibition above about 50%
Alpha artifact = AlphaScreen signal interference with preloaded methylated product, dose response, artefact control for NSD2 inhibitor project, biochemical, cherry-picked samples | shares compounds with NSD2 inh | AlphaScreen artifact counterscreen, preloaded methylated H4 peptide | AC35, µM (titrated, usually from 10 µM), inactives show at the top dose activity change, negative = signal loss | actives 9.4% (n = 1,500) | AID 1053174, 2014; call rule not given here
* marks the source's active call; other numbers are inactive results; / = no result shown; + = active, no number.

SMILES	FN deposit inh	N-glyco inh	RAD52 inh	AF4-AF9 inh	RAD54 inh	NSD2 inh	Alpha artifact
C[C@@H]1CN([C@@H](C)CO)C(=O)Cc2cc(NC(=O)Nc3ccccc3)ccc2O[C@H]1CN(C)C(=O)Nc1cccc2ccccc12	/	/	17	-2	2	/	/
Cc1ccc(Cn2c(SCC(=O)N3CC(=O)Nc4ccccc43)nc3ccccc3c2=O)cc1	4	-2	-13	-2	/	60*	-1%
CCCCN(C(=O)CCC(=O)Nc1cc(C)on1)C(C(=O)NC(C)(C)C)c1ccccc1Cl (centres undefined)	1	0	-8	0	-42	-6	/
CC1C/C(=C\c2cccnc2)C(=O)/C(=C/c2cccnc2)C1 (centres undefined)	/	-21	/	/	/	58*	-8%
CCN1CCCc2cc(CN(CCN3CCOCC3)C(=S)Nc3ccc(OC)cc3)ccc21	2	-4	3	7	/	/	/
CC(C)c1ccc(S(=O)(=O)N2CCN(CC(=O)Nc3ccc(Cl)cc3F)CC2)cc1	-1	-5	-5	-2	2	120*	-5%
O=C(Nc1ccc2c(c1)[C@@H]1C[C@@H](CC(=O)N3CCCCC3)O[C@H](CO)[C@@H]1O2)c1ccc2c(c1)OCO2	-3	/	-9	-2	7	/	/
CC(C)NC(=O)N(C)C[C@H]1Oc2ccc(NC(=O)NC3CCCCC3)cc2CC(=O)N([C@@H](C)CO)C[C@H]1C	/	/	-8	-4	0	/	/
CCNC(=O)N1c2ccc(OCC)cc2C(C)=CC1(C)C	3	5	/	/	-1	10	/
CCCc1nnc(NC(=O)c2cc3ccccc3oc2=O)s1	/	1	/	/	2	-1	/
C[C@@H]1CN([C@H](C)CO)C(=O)Cc2cc(NC(=O)NC3CCCCC3)ccc2O[C@H]1CN(C)S(=O)(=O)c1ccc(F)cc1	/	/	4	2	2	/	/
Cc1noc(C)c1NC(=O)N(C)C[C@@H]1Oc2ccc(NC(=O)CCCCCC(=O)Nc3ccccc3N)cc2CC(=O)N([C@H](C)CO)C[C@@H]1C	2	/	4	2	-1	/	/
O=C(CCCN1C(=O)/C(=C\c2ccco2)SC1=S)Nc1ccc(O)cc1C(=O)O	15	-1	-351	-4	-10	104*	-14%
O=C(C[C@@H]1C[C@@H]2c3cc(NC(=O)NC4CCCC4)ccc3O[C@@H]2[C@H](CO)O1)NCc1ccccc1	-15	/	/	/	/	/	/
CN1CCN(c2ccc(NC(=O)c3cc([N+](=O)[O-])ccc3N3CCOCC3)cc2)CC1	1	-3	5	8	2	16	/
Cc1[nH]n(-c2ccccc2)c(=O)c1C(c1ccc(C(=O)O)cc1)c1c(C)[nH]n(-c2ccccc2)c1=O	-4	3	-13	7	/	57*	0%
O=C(NNC(=O)c1cccs1)c1ccc(Cl)c([N+](=O)[O-])c1	5	1	-9	-2	/	54*	-6%
O=C(Cc1ccccn1)NCC[C@@H]1CC[C@@H](NC(=O)Nc2ccc(Cl)cc2)[C@@H](CO)O1	/	/	-12	-17	-3	/	/
COc1ccc(CN(C)C[C@@H]2OCCCC[C@H](C)Oc3ccc(NC(=O)Nc4ccc5c(c4)OCO5)cc3C(=O)N([C@@H](C)CO)C[C@@H]2C)cc1	5	/	34	22	9	/	/
C[C@@H]1CN([C@H](C)CO)C(=O)c2cc(NC(=O)Nc3ccccc3)ccc2O[C@@H](C)CCCCO[C@H]1CN(C)C(=O)NC1CCCCC1	17	/	/	/	/	/	/
O=C(Nc1ccccn1)c1ccc2c(=O)n3c(nc2c1)CCCCC3	-6	-11	7	-4	-3	61*	-1%
O=C(/C=C/c1ccco1)Nc1cccc(C(=O)Nc2ccccc2C(=O)O)c1	-2	0	-46	-8	-3	76*	0%
Cc1[nH][nH]c(=O)c1C(c1ccc(-c2cccc(C(=O)O)c2)o1)c1c(C)[nH][nH]c1=O	/	4	-26	-5	/	+	-2%
COc1cccc(C(C(=O)NC2CCCC2)N(C(=O)c2csnn2)C2CC2)c1 (centres undefined)	-2	-4	2	3	5	99*	-2%
O=C(C1CC1)N1CCc2[nH]c3ccccc3c2C1	3	6	/	/	-8	100*	-3%
SMILES	FN deposit inh	N-glyco inh	RAD52 inh	AF4-AF9 inh	RAD54 inh	NSD2 inh	Alpha artifact
Cc1nc([N+](=O)[O-])c(C(=O)OCc2ccccc2F)n1C	/	-1	6	1	/	54*	-3%
CC1(C)Cc2ccccc2C2=NNC(=O)C2=N1	-6	-8	14	-6	-4	106*	3%
O=C1C=C(N2CCCCC2)c2ccccc2C1=O	0	-21	-12	4	3	114*	0%
COc1ccc(S(=O)(=O)Nc2cc(SCC(=O)O)c(O)c3ccccc23)cc1	6	10	-18	3	2	121*	-6%
O=C(C[C@@H]1C[C@H]2c3cc(NC(=O)Nc4ccccc4F)ccc3O[C@H]2[C@@H](CO)O1)NCc1ccc(Oc2ccccc2)cc1	-27	/	/	/	/	/	/
O=C(c1ccccc1)c1cc2ccccc2oc1=O	-8	1	5	-1	-2	113*	0%
CCCNC(=O)c1cc2c(c(-c3cccc(-c4cccc(OC)c4)c3)n1)[C@@H](CCO)N([S@](=O)C(C)(C)C)C2	17	/	11	1	-4	/	/
OC(c1ccccc1)(c1ccccc1)C1CCN(CCCOc2cc(F)cc(F)c2)CC1	-1	/	-2	/	/	/	/
Cc1ccc2oc(-c3ccccc3C(=O)O)cc(=O)c2c1	/	2	/	/	10	24	/
NS(=O)(=O)c1cccc(C(=O)NC2CCSc3ccccc32)c1 (centres undefined)	3	0	2	1	7	25	/
CCC1=NN2C(=N)/C(=C\c3ccc(SCc4ccco4)o3)C(=O)N=C2S1	-1	0	/	/	-52	103*	-7%
CC(=O)c1c(C)[nH]c(C(=O)CSc2nnc(-c3ccco3)n2Cc2ccccc2)c1C	/	0	/	/	1	58*	-1%
CC=Cc1ccc2n(c1=O)C[C@@H]1[C@@H](CO)[C@H](C(=O)Nc3nccs3)N(Cc3ccccc3F)[C@H]21 (mixture of isomers)	/	/	-25	2	-14	/	/
Cn1nccc1C(=O)N/N=C/c1c(O)ccc2ccccc12	13	-9	-17	4	-2	-7	/
COc1cccc(C#Cc2cnc3c(c2)C(=O)N([C@H](C)CO)C[C@H](C)[C@H](CN(C)C(=O)C2CC2)O3)c1	/	/	7	-2	5	/	/
